The RNAGym collection of RNA variant scans (doi:10.1038/nmeth.2970)

B1: NELF-E aptamer (parent)
chain: CCCAACGACUGCCGAGCGAGAUUACGCUUGAGCGCCCCACUGAGGAUGCCCACGGGCGAUUGGGGCACGG

Variants of: B1
Assay: HiTS-RAP
Details: with NELF-E (Drosophila)
How it was run: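 Aptamer DNA templates carrying a T7 promoter and ter site were sequenced on an Illumina GAIIx flowcell, then transcribed in situ by T7 RNA polymerase and halted by GST-Tus (30 minutes, 37°C). Clusters were imaged after 30-minute room-temperature equilibration with NELF-E-mOrange at 0.064 to 1000 nM in HEPES binding buffer, and only the first binding curve was used. Intensities were normalised to sequencing intensity and averaged per sequence. Kd came from weighted Hill fits, keeping fits with variance below 1,000,000.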

Variant | Kd [nM]
CCCAACGACUGCGGAGCGAGAUUACGCUUGAGCGCGCCACUGAGGAUGCCCACGGGCGAUUGGGGCACGG | 6.08
CCCAACGACUGCCGAGCGAGAUUACGCUUGAGCGCCCCACGGAGGAUGCCCACAGGCGAUUGGGGCACGG | 18.1
CCCUACGACUGCCGAGCGAGAUUACGCUUGAGCGCCCCACUGAGGAUGCCCAUGGGCGAUUGGGGCACGG | 3.61
CCCAACGACUGCCUAGCGAGAUUACGCUUGAGCGCCCCACUGAGGGUGCCCACGGGCGAUUGGGGCACGG | 57.2
CCCACAGACUGCCGAGCGAGAUUACGCUUGAGCGCCCCACUGAGGAUGCCCACGGGCGAUUGGGGCACGG | 7.97
CCCACCGUCUGCCGAGCGAGAUUACGCUUGAGCGCCCCACUGAGGAUGCCCACGGGCGAUUGGGGCACGG | 8.29
CCCAACUACUUCCGAGCGAGAUUACGCUUGAGCGCCCCACUGAGGAUGCCCACGGGCGAUUGGGGCACGG | 6.5
CCCAACGACUGCCGAGCGAGAUUACGCUUGAGCGCACCACUGAGGAUGCCCACGGGCGAUUGGAGCACGG | 14.3
CCCAACGACUGCCGAGCGAGAUUGCGCUUGAGCGCCCCACUGAGGAUGCCCACGGGCGAUUGGGGCUCGG | 7.95
CCCAACGACUGCCGAGCGAGAUUACGCUUGAGCGCCCCACGGAGGAUGCCCACGGGCGAUUGGCGCACGG | 7.1
CCCAACGACUGCCGAGCGAGAUUACGCUUGAGCGCCCCACUGAGGAUGCCCACGGGCGAUCGGGGCACGG | 63.7
CCCAACGACUGGCGAGCGAGAUUACGCUUGAGCGCCCCACUGAGGAUGCCCACGGGCGAUUGGGGUACGG | 6.17
CCCAACGACUGCGGAGCGAGAUUACGCUUGAGCGCCCCACUGUGGAUGCCCACGGGCGAUUGGGGCACGG | 27.8
CCCAACUACUGCCGAGCGAGAUUACGCUUGAGCGCCCCACUGAGGAUGCCCACGUGCGAUUGGGGCACGG | 6.97
CCCAACGACUGCCGAGCGAGAUUACGUGUGAGCGCCCCACUGAGGAUGCCCACGGGCGAUUGGGGCACGG | 5.03
CCCAACUACUGCCGAGCGAGAUUACGCUUGAGCGCCCCACUGAUGAUGCCCACGGGCGAUUGGGGCACGG | 16.7
CCCAACGACUGCCGAGCGAGAUGACGCUUGAGCGCCACACUGAGGAUGCCCACGGGCGAUUGGGGCACGG | 13.4
CCCAACGACUGCCGAGCGAGAUUAGGCUUGAGCGCCCCACUGAGGAUGCCCACGGGCGAUUGGGGCACGG | 5.2
CCCGACGACUGCCGUGCGAGAUUACGCUUGAGCGCCCCACUGAGGAUGCCCACGGGCGAUUGGGGCACGG | 6.63
CCCAACUACUGCCGAGCAAGAUUACGCUUGAGCGCCCCACUGAGGAUGCCCACGGGCGAUUGGGGCACGG | 5.43

Variant | Kd [nM]
CCCAACGACUGCCGAGCGAGAUGACGCUUGAGCGCCCCACUGAGGAUGCCCACGUGCGAUUGGGGCACGG | 8.32
CCCAACGCCUGCCGAGCGAGAUUACGCUUGAGCGCCCCACUGAGGAUGCCCACGGGCGAUUGGGGCACGG | 6.72
CCCAAGGACUGCUGAGCGAGAUUACGCUUGAGCGCCCCACUGAGGAUGCCCACGGGCGAUUGGGGCACGG | 4.96
CCCAACGUCUGCCGAGCGAGAUUGCGCUUGAGCGCCCCACUGAGGAUGCCCACGGGCGAUUGGGGCACGG | 6.05
CCCAACGACUGCCGAGGGUGAUUACGCUUGAGCGCCCCACUGAGGAUGCCCACGGGCGAUUGGGGCACGG | 7.26
CCCAAGGACUGCCGAGCGAGAUUACGCCUGAGCGCCCCACUGAGGAUGCCCACGGGCGAUUGGGGCACGG | 9
CCCAUCGACUGCCGAACGAGAUUACGCUUGAGCGCCCCACUGAGGAUGCCCACGGGCGAUUGGGGCACGG | 8.1
CCCAACGACUUCAGAGCGAGAUUACGCUUGAGCGCCCCACUGAGGAUGCCCACGGGCGAUUGGGGCACGG | 6.58
CCCAACGACUUCGGAGCGAGAUUACGCUUGAGCGCCCCACUGAGGAUGCCCACGGGCGAUUGGGGCACGG | 5.71
CCCUACGACUGCCGAGCGAGAUUACGCUUGAGCGCCCCACUGAGGAUGCCCACGGGUGAUUGGGGCACGG | 5.44
CCCAAUGACUGCCGAGCGAUAUUACGCUUGAGCGCCCCACUGAGGAUGCCCACGGGCGAUUGGGGCACGG | 8.79
CCCAACGACUGCCGAGCGAGAUUACGCUGGAGCGCCCCACUGAGGAUGCCCACGUGCGAUUGGGGCACGG | 6.64
CCCAACGACGGCCGAGCGAGAUUACGCUUGAGCGCCCCACUGAGGAUACCCACGGGCGAUUGGGGCACGG | 8.83
CCCUACUACUGCCGAGCGAGAUUACGCUUGAGCGCCCCACUGAGGAUGCCCACGGGCGAUUGGGGCACGG | 6.61
CCCAACGACUGCCGAGCGAGAUUACGCUUGAGCGCCCCACUGAGGAUGCCCACGGGCGAUAGGGGCGCGG | 27.4
CCCAAUGACUGCCGAGCGAGAUUACGCUUGAGCGCCCCGCUGAGGAUGCCCACGGGCGAUUGGGGCACGG | 11.6
CCCAACGACUGCUGAGGGAGAUUACGCUUGAGCGCCCCACUGAGGAUGCCCACGGGCGAUUGGGGCACGG | 5.11
CCCAACUACUGCCGAGCGAGAUUACGCUUGAGCGCCUCACUGAGGAUGCCCACGGGCGAUUGGGGCACGG | 10.5
CCCGACGACUGCCGAGCGAGAUUACGCUUGAGCGCCCCCCUGAGGAUGCCCACGGGCGAUUGGGGCACGG | 30.7
